In ChEMBL document CHEMBL4834423, “Discovery of AG-270, a First-in-Class Oral MAT2A Inhibitor for the Treatment of Tumors with Homozygous MTAP Deletion” (J Med Chem, 2021):
≈ marks a conversion by molar mass, not a printed value. Calls of active or inactive are those of the source. The calls are words filed in the database; no cut-off is given here.

How the values were obtained:
HCT-116 = experiment: cells; details: Homo sapiens, HCT-116, 96 h
[1] = Stability in human liver microsomes assessed as extraction ratio; type: ADME, Microsome; details: read-out: ERH
cells = details: Homo sapiens, HCT-116, 72 h
[2] = target: T1, S-adenosylmethionine synthase isoform type-2 (Homo sapiens, UniProt P31153); experiment: Inhibition of recombinant human MAT2A expressed in baculovirus infected Sf9 cells assessed as S-adenosyl methionine production using L-methionine as substrate incubated for 60 mins followed by substrate addition and measured after 60 mins
Target sequence in this assay (P31153 whole entry, canonical isoform): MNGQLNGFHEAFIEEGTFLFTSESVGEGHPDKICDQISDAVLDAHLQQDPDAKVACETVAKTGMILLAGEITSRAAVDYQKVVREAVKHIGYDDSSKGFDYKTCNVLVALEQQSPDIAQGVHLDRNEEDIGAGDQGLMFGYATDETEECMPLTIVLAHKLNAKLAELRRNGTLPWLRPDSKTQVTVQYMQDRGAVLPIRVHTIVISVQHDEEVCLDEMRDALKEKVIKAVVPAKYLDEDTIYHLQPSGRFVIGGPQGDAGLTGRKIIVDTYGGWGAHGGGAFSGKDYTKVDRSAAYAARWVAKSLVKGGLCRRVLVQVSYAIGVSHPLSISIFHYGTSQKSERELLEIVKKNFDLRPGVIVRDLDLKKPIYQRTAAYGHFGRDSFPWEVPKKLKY

[3] = target: T1, S-adenosylmethionine synthase isoform type-2; experiment: Inhibition of recombinant human MAT2A expressed in baculovirus infected Sf9 cells assessed as S-adenosyl methionine production using L-methionine as substrate incubated for 60 mins followed by substrate addition and measured after 60 mins relative to control; design: concentration or dose not given beside the values
Target sequence in this assay (P31153 whole entry, looked up, canonical isoform): as the sequence (P31153 whole entry, canonical isoform) above

[4] = Solubility of compound at pH 7.4; type: physicochemical; details: buffer
[5] = Solubility of compound at pH 2; type: physicochemical; details: buffer
[6] = target: T1, S-adenosylmethionine synthase isoform type-2; experiment: Inhibition of MAT2A (unknown origin) enzymatic assay
Target sequence in this assay (P31153 whole entry, canonical isoform): as above

[7] = Plasma protein binding in human by ultracentrifugation; type: ADME, cell-free; details: read-out: PPB (converted)
In short: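 Human plasma protein binding was determined by ultracentrifugation.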

[8] = Protein binding in human plasma assessed as unbound fraction; type: ADME, cell-free
[9] = Efflux ratio of apparent permeability from basolateral side to apical side over apical side to basolateral side in human Caco-2 cells; type: ADME, cell-based
[10] = Cmax in MTAP-null KP4 cells xenografted mouse plasma treated po twice daily; type: ADME, organism-based; design: route oral
In short: (§1)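 KP4 MTAP-null xenograft-bearing mice dosed orally twice daily. Cmax was determined in plasma (ng/mL) and tumor (ng/g) after 3 b.i.d. doses.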

[11] = Plasma protein binding in mouse by ultracentrifugation; type: ADME, cell-free; details: read-out: PPB (converted)
[12] = Permeability from apical to basolateral side in human Caco-2 cells; type: ADME, cell-based; details: read-out: permeability
[13] = Cmax in MTAP-null KP4 cells xenografted mouse measured in tumor treated po twice daily; type: ADME, organism-based, Neoplasm; design: route oral
In short: as §1

[14] = AUC (0 to 12 hrs) in MTAP-null KP4 cells xenografted mouse measured in tumor treated po twice daily; type: ADME, organism-based, Neoplasm; design: time < 12 hr, route oral; details: in vivo
[15] = AUC (0 to 12 hrs) in MTAP-null KP4 cells xenografted mouse plasma treated po twice daily; type: ADME, organism-based; design: time < 12 hr, route oral; details: in vivo
[16] = target: T1, S-adenosylmethionine synthase isoform type-2; experiment: Binding affinity to MAT2A (unknown origin) by surface plasmon resonance assay
In short: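 SPR: His-tagged MAT2A was captured on CM5 chips via covalently coupled penta-anti-His IgG (~16 000 RU), to a capture level of ~7500 RU.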
Target sequence in this assay (P31153 whole entry, canonical isoform): as above

Compound	hepatic extraction ratio [1]	IC50 ([2]; read-out: IC50) [nM]	inhibition [3]	further results
Cc1[nH]c2c(N3CCCCC3)c(-c3ccccc3)nn2c(=O)c1-c1cn[nH]c1	–	1310	95%	–
Nc1cc(=O)n2nc(-c3ccccc3)c(-c3ccccc3)c2[nH]1	–	–	–	IC50 ([2]; sf9): Not Active
Cc1cc(=O)n2nc(-c3ccccc3)c(N3CCCCC3)c2[nH]1	–	260	86%	solubility [4]: 13 µM (≈ 4.01 µg/mL); solubility [5]: 61 µM (≈ 18.8 µg/mL)
Cc1[nH]c2c(N3CCCCC3)c(-c3ccccc3)nn2c(=O)c1-c1cscn1	–	158	85%	–
Cc1cc(=O)n2nc(C)c(-c3ccccc3)c2[nH]1	–	–	–	IC50 [6]: 620000 nM
Cc1c(-c2ccc(O)cc2)c(=O)n2nc(-c3ccccc3)c(N3CCCCC3)c2n1C	–	102	66%	fraction unbound [7]: 0.0154; fraction unbound [8]: 0.0154
Cc1c(-c2ccc3ncccc3c2)c(=O)n2nc(-c3ccccc3)c(-c3ccccc3)c2n1C	–	120	61%	fraction unbound [7]: 0.009; fraction unbound [8]: 0.009
Cc1cc(=O)n2nc(-c3ccccc3)c(-c3ccccn3)c2[nH]1	–	7100	79%	–
Cc1cc(=O)n2nc(-c3cccc(O)c3)c(-c3ccccc3)c2[nH]1	–	12200	92%	IC50 (HCT-116): 75000 nM; IC50 (cells): 7650 nM
Cc1cc(=O)n2nc(-c3ccccc3)c(C3=CCCC3)c2[nH]1	–	1140	84%	IC50 (HCT-116): 82000 nM; IC50 (cells): 588 nM
Cc1[nH]c2c(-c3ccccc3)c(-c3ccccc3)nn2c(=O)c1-c1ccc2ncccc2c1	0.16	97	95%	efflux ratio [9]: 6; Cmax [10]: 179 µg/mL; fraction unbound [11]: 0.0003; Papp A→B [12]: 6.75 ×10⁻⁶ cm/s; solubility [4]: 15 µM (≈ 6.43 µg/mL); Cmax [13]: 32300 ng/g; AUC [14]: 372000 ng·h/g; fraction unbound [7]: < 0.001; solubility [5]: 67 µM (≈ 28.7 µg/mL); AUC [15]: 1650000 ng·h/g; fraction unbound [8]: 0.0003
Cc1[nH]c2c(C3=CCCC3)c(-c3ccccc3)nn2c(=O)c1-c1ccc2ncccc2c1	–	159	96%	–
Cc1cc(=O)n2nc(-c3ccccc3)c(C3=CCCCC3)c2[nH]1	–	260	85%	IC50 (HCT-116): 72000 nM; solubility [4]: < 0.5 µM; IC50 (cells): 106 nM; solubility [5]: < 0.5 µM
CC(=O)Nc1cc(=O)n2nc(-c3ccccc3)c(-c3ccccc3)c2[nH]1	–	4110	85%	–
O=c1cc(Nc2cc[nH]n2)[nH]c2c(-c3ccccc3)c(-c3ccccc3)nn12	–	270	88%	–
CCc1cc(=O)n2nc(-c3ccccc3)c(-c3ccccc3)c2[nH]1	–	3660	54%	–
Cc1cc(=O)n2nc(-c3nccs3)c(-c3ccccc3)c2[nH]1	–	78800	63%	–
Cc1cc(=O)n2nc(-c3ccccc3)c(-c3ccco3)c2[nH]1	–	3660	90%	–
Cc1cc(=O)n2nc(-c3cn[nH]c3)c(-c3ccccc3)c2[nH]1	–	50100	inactive	–
O=c1cc(Nc2ccccc2)[nH]c2c(-c3ccccc3)c(-c3ccccc3)nn12	–	16600	70%	–
Cc1cc(=O)n2nc(-c3ccccc3)c(C3CCCC3)c2[nH]1	–	680	88%	–
Cc1cc(=O)n2nc(-c3ccccc3)c(C3CCCCC3)c2[nH]1	–	660	59%	–
Cc1cc(=O)n2nc(C3=CCCCC3)c(-c3ccccc3)c2[nH]1	–	–	–	IC50 ([2]; sf9): Not Active
Cc1[nH]c2c(N3CCCCC3)c(-c3ccccc3)nn2c(=O)c1-c1ccncc1	–	160	91%	–
Cc1[nH]c2c(N3CCCCC3)c(-c3ccccc3)nn2c(=O)c1-c1ccccc1	–	150	93%	–
Cc1cc(=O)n2nc(-c3ccco3)c(-c3ccccc3)c2[nH]1	–	1500	65%	–
Cc1cc(=O)n2nc(-c3cccc(F)c3)c(-c3ccccc3)c2[nH]1	–	1900	76%	–
Cc1cc(=O)n2nc(-c3ccccc3)c(-c3ccccc3)c2[nH]1	–	1500	69%	IC50 [6]: 1500 nM; Kd [16]: 70000 nM

Second part, led by results:

hepatic extraction ratio [1]	IC50 ([2]; read-out: IC50) [nM]	inhibition [3]	Compound	further results
0.36	13	94%	COc1ccc(-c2c(Nc3cc[nH]n3)[nH]c3c(-c4ccccc4)c(-c4ccccc4)nn3c2=O)cc1	IC50 (HCT-116): 892000 nM; IC50 (cells): 8 nM
–	25	96%	Cc1[nH]c2c(C3=CCCCC3)c(-c3ccccc3)nn2c(=O)c1-c1ccc2ncccc2c1	–
0.55	4	92%	O=c1c(-c2ccc3ncccc3c2)c(Nc2cc[nH]n2)[nH]c2c(C3=CCCCC3)c(-c3ccccc3)nn12	IC50 (HCT-116): 73 nM; IC50 (cells): 18 nM
0.51	11	93%	CCOC(=O)n1ccc(Nc2[nH]c3c(-c4ccccc4)c(-c4ccccc4)nn3c(=O)c2-c2ccc(OC)cc2)n1	IC50 (HCT-116): 430 nM; IC50 (cells): 15 nM
0.13	7	85%	COc1ccc(-c2c(Nc3ccccn3)[nH]c3c(-c4ccccc4)c(-c4ccccc4)nn3c2=O)cc1	IC50 (HCT-116): 793 nM; IC50 (cells): 25 nM
0.75	83	94%	Cc1[nH]c2c(N3CCCCC3)c(-c3ccccc3)nn2c(=O)c1-c1ccc2[nH]c(N)nc2c1	–
0.88	52	95%	Cc1[nH]c2c(N3CCCCC3)c(-c3ccccc3)nn2c(=O)c1-c1ccc2ncccc2c1	–
0.79	45	92%	Cc1[nH]c2c(N3CCCCC3)c(-c3ccccc3)nn2c(=O)c1-c1ccc2[nH]cnc2c1	–
0.83	8	93%	Cc1[nH]c2c(N3CCCCC3)c(-c3ccccc3)nn2c(=O)c1-c1ccc2c(c1)OCO2	–
–	28	95%	COc1ccc(-c2c(Nc3cnccn3)[nH]c3c(C4=CCCCC4)c(-c4ccccc4)nn3c2=O)cc1	IC50 (HCT-116): 409 nM; IC50 (cells): 16 nM
0.26	7	93%	O=c1c(-c2ccc(O)cc2)c(Nc2cc[nH]n2)[nH]c2c(-c3ccccc3)c(-c3ccccc3)nn12	IC50 (HCT-116): 527 nM
0.66	66	93%	Cc1[nH]c2c(C3CCCCC3)c(-c3ccccc3)nn2c(=O)c1-c1ccc2ncccc2c1	–
0.54	33	93%	Cc1[nH]c2c(-c3ccccc3)c(-c3ccccc3)nn2c(=O)c1-c1ccc(O)cc1	–
0.49	7	94%	O=c1c(-c2ccc3ncccc3c2)c(Nc2cc[nH]n2)[nH]c2c(-c3ccccc3)c(-c3ccccc3)nn12	IC50 (HCT-116): 522 nM
0.11	10	94%	COc1ccc(-c2c(Nc3ccon3)[nH]c3c(C4=CCCCC4)c(-c4ccccc4)nn3c2=O)cc1	IC50 (HCT-116): 812 nM; IC50 (cells): 65 nM
0.56	5	96%	COc1ccc(-c2c(Nc3cc[nH]n3)[nH]c3c(C4=CCCCC4)c(-c4ccccc4)nn3c2=O)cc1	IC50 (HCT-116): 80 nM; IC50 (cells): 21 nM
0.7	4	88%	CCOC(=O)c1nnc(Nc2[nH]c3c(-c4ccccc4)c(-c4ccccc4)nn3c(=O)c2-c2ccc3ncccc3c2)o1	–
–	57	91%	Cc1[nH]c2c(N3CCCCC3)c(-c3ccccc3)nn2c(=O)c1-c1ccc(O)cc1	IC50 (cells): 100 nM; fraction unbound [7]: 0.001; fraction unbound [8]: 0.0009
